One may read the IC50 as the midpoint of a concentration-inhibition curve.

For data set [1], the system named is HCT-116 (colon carcinoma). As to the kind of experiment: MTT assay, cytotoxicity/growth inhibition. It is filed as cell-based. To be noted: Homo sapiens; for inhibition at 20 µM: HCT-116, 48 h, read-out: Cytotoxic Activity (% Growth Inhibition); for IC50: HCT-116. The method in brief: (§1)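 Cells were grown in RPMI (A549, HCT-116, PC-3) or DMEM (MCF-7) with 10% FBS at 37 °C and 5% CO2. Seeding per well was […] and PC-3 8 × 10^4 cells. […] MTT 250 μg/mL, 4 h; DMSO; A570; triplicate; mean ± SE.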

The subject of data set [2] is PC-3 (prostate carcinoma). As to the kind of experiment: MTT assay, cytotoxicity/growth inhibition. As to conditions: Homo sapiens; for inhibition at 20 µM: 48 h, read-out: Cytotoxic Activity (% Growth Inhibition). It is filed as cell-based. In a few lines: as §1
For the next data set, the system named is MCF-7 (breast carcinoma). As to the kind of experiment: MTT assay, cytotoxicity/growth inhibition. It is filed as cell-based. As to conditions: Homo sapiens; for inhibition at 20 µM: MCF7, 48 h, read-out: Cytotoxic Activity (% Growth Inhibition); for IC50: MCF7. In a few lines: as §1
In another data set the test system is A549 (lung carcinoma). As to the kind of experiment: MTT assay, cytotoxicity/growth inhibition. It is filed as cell-based, human. As to conditions: for inhibition at 20 µM / IC50: Homo sapiens; for inhibition at 20 µM: A549, 48 h, read-out: Cytotoxic Activity (% Growth Inhibition), A549, 20 μM concentration, MTT, 48 h; for Cytotoxic Activity (% Growth Inhibition): A549, 20 μM concentration, MTT, 48 h, 20 µM; for IC50: A549. In a few lines: as §1
(Tetrazolium assays rely on reduction of a dye to a coloured formazan, in cell work by metabolically active cells.)

Data set [3] concerns A549 cells. As to the kind of experiment: Intracellular ROS, DCFDA/DCFHDA staining. As to conditions: A549, DCFDA dye, 48 h. It is filed as cell-based, human. In a few lines: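 Seeded A549 cells (3 × 10^4 per well) adhered 24 h at 37 °C, then received test compound at 1, 3.5 or 5 μM for 48 h. Cells were loaded with 10 μM DCFHDA for 30 min at 37 °C and moved to PBS. Intracellular ROS was imaged by fluorescence microscopy. H2O2 (0.05%) was the positive control.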

In data set [4] the test system is normal human embryonic kidney cells (HEK293). As to the kind of experiment: Selectivity index versus normal cell line. It is filed as cell-based.
A further data set has as its system HOP62. As to the kind of experiment: In vitro cytotoxicity, expanded lung cancer panel. As to conditions: Homo sapiens, HOP-62. It is filed as cell-based.
Data set [5] has as its system A549 cells. As to the kind of experiment: Mitochondrial membrane potential, Rhodamine-123 staining. It is filed as cell-based, human. To be noted: A549, Rh-123 dye, 1, 3.5 and 5 μM, 48 h, versus untreated cells. In a few lines:
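A549 cells (3 × 10^4 per well) adhered 24 h at 37 °C and were treated with test compound at 1, 3.5 and 5 μM for 48 h. They were stained with 10 μM rhodamine-123 for 30 min at 37 °C and washed in PBS. Fluorescence microscopy read mitochondrial membrane potential as Rh-123 fluorescence, compared with untreated cells.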

Data set [6] concerns A549 cells. As to the kind of experiment: DAPI staining, nuclear morphology / apoptosis. As to conditions: A549, 1, 3.5 and 5 μM, 48 h. It is filed as cell-based, human. In a few lines: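 A549 cells (3 × 10^4 per well) were grown 48 h, then exposed to test compound at 1, 3.5 and 5 μM for 48 h. Cells were washed in PBS, fixed in ice-cold 4% paraformaldehyde for 20 min and permeabilised with 0.25% Triton X-100. Staining was DAPI at 1 μg/mL final for 30 min, read by fluorescence microscopy. Cisplatin 17 μM was the positive control.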

Another data set concerns HOP92. As to the kind of experiment: In vitro cytotoxicity, expanded lung cancer panel. It is filed as cell-based. To be noted: Homo sapiens, HOP-92.

“Also recorded” adds a separate entry of the source. Bounds are passed on as bounds.

On to `COc1cccc(C(=O)OCC2=CCC3[C@](C)(CO)[C@H](O)CC[C@@]3(C)[C@@H]2/C=C/C2=CCOC2=O)c1` (stereo partly drawn) [Compound 9b, ((1S,5R,6R,8aR)-6-Hydroxy-5-(hydroxymethyl)-5,8a-dimethyl-1-((E)-2-(2-oxo-2,5-dihydrofuran-3-yl)vinyl)-1,4,4a,5,6,7,8,8a-octahydronaphthalen-2-yl)methyl 3-Methoxybenzoate], for which the inhibition at 20 µM in data set [1] was 0%; in data set [2], 7 ± 0.58%; in the data set on MCF-7 (breast carcinoma), 14.6 ± 0.09%; in the data set with A549 (lung carcinoma), 39.85 ± 0.26%.
For `COc1ccc(C(=O)OCC2=CCC3[C@]4(C)COC(c5ccccc5)O[C@@H]4CC[C@@]3(C)[C@@H]2/C=C/C2=CCOC2=O)cc1Cl` (stereo partly drawn) [Compound 8l, ((4aR,6aR,7S,10bR)-6a,10b-Dimethyl-7-((E)-2-(2-oxo-2,5-dihydrofuran-3-yl)vinyl)-3-phenyl-4a,5,6,6a,7,10,10a,10b-octahydro-1H-naphtho[2,1-d][1,3]dioxin-8-yl)methyl 3-Chloro-4-methoxybenzoate], the inhibition at 20 µM is 36.2 ± 0.8% in data set [1], 62 ± 0.97% in [2], 51 ± 0.5% with MCF-7 (breast carcinoma) and less than 60% in the data set with A549 (lung carcinoma). The “Cytotoxic Activity (% Growth Inhibition)” value with A549 (lung carcinoma) was 61.6 ± 0.83%.
With `C[C@@]12COC(c3ccccc3)O[C@@H]1CC[C@]1(C)C2CC=C(COC(=O)Cc2ccc(I)cc2)[C@H]1/C=C/C1=CCOC1=O` (stereo partly drawn) [Compound 8r, ((4aR,6aR,7S,10bR)-6a,10b-Dimethyl-7-((E)-2-(2-oxo-2,5-dihydrofuran-3-yl)vinyl)-3-phenyl-4a,5,6,6a,7,10,10a,10b-octahydro-1H-naphtho[2,1-d][1,3]dioxin-8-yl)methyl 2-(4-Iodophenyl)acetate], the IC50 in data set [1] was more than 20 µM; in data set [2], 5.8 µM; with MCF-7 (breast carcinoma), more than 20 µM; in the data set with A549 (lung carcinoma) it was more than 20 µM. The inhibition at 20 µM in data set [1] was 22.1 ± 0.58%; in [2] it was 77 ± 0.48%; in the data set on MCF-7 (breast carcinoma), 42 ± 0.69%; in the data set with A549 (lung carcinoma) it was 2.9 ± 0.69%.
For `COc1cc(CC(=O)OCC2=CCC3[C@](C)(CO)[C@H](O)CC[C@@]3(C)[C@@H]2/C=C/C2=CCOC2=O)cc(OC)c1OC` (stereo partly drawn) [Compound 9u, ((1S,5R,6R,8aR)-6-Hydroxy-5-(hydroxymethyl)-5,8a-dimethyl-1-((E)-2-(2-oxo-2,5-dihydrofuran-3-yl)vinyl)-1,4,4a,5,6,7,8,8a-octahydronaphthalen-2-yl)methyl 2-(3,4,5-Trimethoxyphenyl)acetate], the inhibition at 20 µM amounted to 35.9 ± 0.87% in [1], 48.7 ± 0.96% in [2], 69 ± 0.58% in the data set with MCF-7 (breast carcinoma) and 32.6 ± 0.38% in the data set on A549 (lung carcinoma).
With `COc1ccc(CC(=O)OCC2=CCC3[C@](C)(CO)[C@H](O)CC[C@@]3(C)[C@@H]2/C=C/C2=CCOC2=O)cc1` (stereo partly drawn) [Compound 9s, ((1S,5R,6R,8aR)-6-Hydroxy-5-(hydroxymethyl)-5,8a-dimethyl-1-((E)-2-(2-oxo-2,5-dihydrofuran-3-yl)vinyl)-1,4,4a,5,6,7,8,8a-octahydronaphthalen-2-yl)methyl 2-(4-Methoxyphenyl)acetate], the “intracellular ROS generation” value in the data set on A549 cells [3] (1 μM) is given as “increases reactive oxygen species (ROS); also recorded: significantly induced more ROS generation”. Also, the “intracellular ROS levels” value in the data set with A549 cells [3] (3.5 and 5 μM) is recorded as “ROS levels decrease”. The half-inhibitory concentration (IC50) in data set [1] is more than 20 µM; in the data set with HOP62 it was 13 µM; in data set [2] it was more than 20 µM; with HOP92, 38.6 µM; with MCF-7 (breast carcinoma), 14.6 µM; in the data set on A549 (lung carcinoma) it was 3.5 µM. Besides, the inhibition at 20 µM came out at 4.1 ± 0.97% in [1], 27.6 ± 0.89% in [2], 54 ± 0.74% with MCF-7 (breast carcinoma) and 82% in the data set with A549 (lung carcinoma). Moreover, the “selectivity index (SI) wrt HEK cell line” value stood at 13.9 in data set [4] (A549 versus HEK293), 3.7 in data set [4] (HOP62 versus HEK293) and 1.26 in [4] (HOP92 versus HEK293). In addition, in the data set with A549 cells [5], the “mitochondrial membrane potential (MMP)” value was “disturbed mitochondrial membrane potential (MMP); also recorded: significant reduction in MMP; also recorded: disturbs mitochondrial membrane potential”. In addition, the “nuclear morphology / apoptosis (DAPI staining)” value in the data set with A549 cells [6] is “nuclear morphological changes; also recorded: altered staining pattern, apoptotic bodies, and condensed chromatin; also recorded: induces apoptosis”. For the same compound, in the data set with A549 (lung carcinoma), the “Cytotoxic Activity (% Growth Inhibition)” value is 82.2 ± 0.78%. Further, the “potency relative to andrographolide (times / fold more potent)” value in the data set on A549 (lung carcinoma) (A549, ratio of IC50 values) is reported as approximately 7.

The values above are taken from paper PMC9933479 (ACS Omega, 2023).
